Positions of bridges follow the written chain, without caps; N, C: chain ends. Non-standard residues stand in square brackets, D forms with d. Residues, ends and D or L forms follow the SMILES beside them. No end group written: not given here. R8 = C=CCCCCCC[C@@](C)(N)C(=O)O; S5 = C=CCCC[C@](C)(N)C(=O)O
Assays:
[1] = Relative hydrophobicity by UPLC retention time; format: physicochemical; settings: comparison among stapled peptides st4-1–6 and st7-1–6 (Table S1)
HeLa cells [2] = assay: Peptide cytotoxicity, WST-8; format: cell-based; settings: 24 h; for Cytotoxicity at 10 µM: peptide 10 µM; for Cytotoxicity at 30 µM: peptide 30 µM
Huh-7-Luc cells = assay: RNAi assay by luciferase assay, peptide/siRNA complexes; format: cell-based, human; settings: peptide/Luc-siRNA complex, N/P ratio 16, 48 h, n = 5
Method in brief: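 Complexes of peptide with firefly GL3 luciferase siRNA, or scrambled-sequence control siRNA, were prepared at N/P 8 or 16. They were added to Huh-7 cells stably expressing luciferase and incubated for 48 h. Silencing was measured as loss of luminescence; n = 5, mean ± standard deviation.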

HeLa cells [3] = assay: Luciferase reporter assay, transfection of pDNA with peptide/pDNA complexes; format: cell-based; settings: N/P ratio 16, 24 h
Method in brief: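 Peptide/pDNA complexes were made with luciferase-encoding (rLuc) pDNA at an N/P charge ratio (peptide cationic residues to pDNA phosphate) of 8 or 16. They were added to HeLa cells for 24 h. Transfection was read as luminescence, given as RLU normalized to blank; n = 3, mean ± standard deviation.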

Compound	Relative hydrophobicity from UPLC retention times [1]	Cytotoxicity at 10 µM (HeLa cells [2])	Reduction of the luminescence signal (gene silencing) with Luc-siRNA (Huh-7-Luc cells)	Transfection efficiency of pDNA relative to st7-5 (HeLa cells [3])	Cytotoxicity at 30 µM (HeLa cells [2])
CC[C@H](C)[C@H](NC(=O)CN)C(=O)N[C@@H](CCCCN)C(=O)N[C@@H](CCCCN)C(=O)N[C@@H](Cc1ccccc1)C(=O)N[C@@H](CC(C)C)C(=O)N[C@@H](CCCCN)C(=O)N[C@]1(C)CCCCCCC=CCCC[C@@](C)(C(=O)N[C@@H](Cc2ccccc2)C(=O)N[C@@H](CCCCN)C(N)=O)NC(=O)[C@H](CCCCN)NC(=O)[C@H](C(C)C)NC(=O)[C@H](Cc2ccccc2)NC(=O)[C@H](CCCCN)NC(=O)[C@H](CCCCN)NC(=O)[C@H](C)NC1=O [st7-5] (H-GIKKFLK[R8]AKKFVK[S5]FK-NH2; staple 8-15)	most hydrophobic	did not show significant cytotoxicity	–	–	–
CC[C@H](C)[C@H](NC(=O)CN)C(=O)N[C@@H](CCCNC(=N)N)C(=O)N[C@@H](CCCNC(=N)N)C(=O)N[C@@H](Cc1ccccc1)C(=O)N[C@@H](CC(C)C)C(=O)N[C@@H](CCCNC(=N)N)C(=O)N[C@]1(C)CCCCCCC=CCCC[C@@](C)(C(=O)N[C@@H](Cc2ccccc2)C(=O)N[C@@H](CCCNC(=N)N)C(N)=O)NC(=O)[C@H](CCCNC(=N)N)NC(=O)[C@H](C(C)C)NC(=O)[C@H](Cc2ccccc2)NC(=O)[C@H](CCCNC(=N)N)NC(=O)[C@H](CCCNC(=N)N)NC(=O)[C@H](C)NC1=O [st7-5_R] (H-GIRRFLR[R8]ARRFVR[S5]FR-NH2; staple 8-15)	–	did not show significant cytotoxicity	~70%	about 100 times	–
GIGKFLHSAKKFGKAFVGEIMNS-NH2 [Magainin 2, reference compound]	–	–	–	–	did not exhibit cytotoxicity
GIKKFLKSAKKFVKAFK-NH2 [Pep-1]	–	–	–	–	did not exhibit cytotoxicity
